Screening results deposited in PubChem BioAssay by Broad Institute.
CAL PDZ FP-1: untagged CAL PDZ binding inhibitors, primary screen, biochemical, fluorescence polarization, HTS; Golgi-associated PDZ and coiled-coil motif-containing protein (Homo sapiens), Q9HD26; purified CAL PDZ, TMR-peptide fluorescence polarization, 1 h; inhibition, % at 24.9 µM; actives 0.92% (n = 300,000);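 active = mean inhibition of at least 30% with at least half of replicates also reaching 30%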;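 also: 0% = DMSO neutral control and 100% = excess unlabeled competitor peptide PRC23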
ARNT TACC3 PPI: disruptors of ARNT/TACC3 protein interaction, primary screen, biochemical, AlphaScreen, single concentration; inhibition, % at 9.99 µM; actives 0.66% (n = 390,000); AlphaScreen His-ARNT PAS-B/GST-TACC3 binding, luminescence; TACC3 fragment carries E629A point mutation; Transforming acidic coiled-coil-containing protein 3 (Homo sapiens), Q9Y6A5; AID 623870, 2012;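 active = mean inhibition of replicates at least 50% and at least half of replicates each reaching 50%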;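 also: 0% = complete ARNT plus TACC3 wells and 100% = ARNT alone without TACC3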
CAL PDZ FP-2: CAL PDZ peptide-binding inhibitors, primary screen, biochemical, fluorescence polarization, Cer-tagged CAL PDZ, HTS; Golgi-associated PDZ and coiled-coil motif-containing protein (Homo sapiens), Q9HD26; purified CAL PDZ, TMR-peptide fluorescence polarization, 1 h; inhibition, % at 20 µM; actives 0.02% (n = 330,000);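 active = highest replicate inhibition of at least 40%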;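 also: plate controls were DMSO neutral control wells for no effect and unlabeled competitor peptide control wells for full effect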
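Test system: tagged CAL PDZ domain / Buffer or medium: sodium phosphate/NaCl buffer pH 7.4 with TCEP, IgG, Thesit / Reagent: TMR-labelled reporter peptide T*-PRC34 bound in PDZ groove / Compound dosing: single point, 20 µM / Schedule: 1 h incubation at room temperature before polarization reading / Technique: fluorescence polarization (mP) / Benchmarks: unlabelled peptide, DMSO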
CaV13 FRET inh: Disruptors of the CACNA1D IQ motif to Ca2+-dependent inactivation inhibitor domain association, primary screening, Förster resonance energy transfer in intact living …; HEK cells, CFP/YFP FRET ICDI-IQ, plate reader, 10 min; percent FRET-ratio fall versus neutral wells; actives 0.098% (n = 340,000); inhibition, % at 12.3 µM;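 active = mean replicate inhibition of at least 30% and at least 1% of replicates passing that level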;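 also: 0% = median of the neutral control wells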
AlphaScreen ctr: AlphaScreen signal interference compounds, dose response, artefact control for ARNT-TACC3 interaction inhibitor project, biochemical, luminescence, cherry-pick; shares compounds with ARNT TACC3 PPI; His-ARNT PASB-GST AlphaScreen artifact counter-screen; AC50, µM (series often up to 68 µM), for the others: top-dose activity change, negative = signal decrease; actives 50% (n = 1,200); AID 651705, 2012;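 active = every separate test run was called active for a drop in luminescence, with AC50 within twice the top valid dose, actives reach about 71 µM in these data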
The depositor's hits bear a star; . = no result shown; + = active, no number; [ ] = another dose, or the depositor's remark. Hits are enriched below; roughly 1.2% of the tested compounds scored in any of these assays.

SMILES	CAL PDZ FP-1	ARNT TACC3 PPI	CAL PDZ FP-2	CaV13 FRET inh	AlphaScreen ctr
Cc1[nH][nH]c(=O)c1C(c1ccc(O)c(Br)c1)c1c(C)[nH][nH]c1=O	4	33*	-1	-4	-34%
C[C@@H](Nc1nc(-c2ccccn2)nnc1-c1ccccc1)C1CCCCC1	.	.	.	.	4.3µM*
Cc1cc(=O)n(-c2ccccc2Cl)[nH]1	-5	-2	-2	0	.
O=C(NCC1CC1)c1cc(-c2ccccc2)on1	.	.	.	.	1%[38 µM]
O=C(C[C@H]1CC[C@@H]2[C@H](COC[C@@H](O)CN2S(=O)(=O)c2cccc(Cl)c2)O1)NC1CCC1	.	6	.	.	.
Cn1c(CCNC(=O)c2ccc(Cl)c(Cl)c2)nnc1SCc1ccc(Cl)c(Cl)c1	-5	60*	.	-5	-2%
CN(C)CCCNC(=O)c1ccc(-c2cc(O)c3ncccc3c2)cc1	-7	60*	-2	-5	14µM*
O=C(N[C@H]1CC[C@H](CCn2cc(-c3ccccn3)nn2)O[C@H]1CO)c1ccncc1	.	66*	.	.	39µM*
Cc1noc(C)c1S(=O)(=O)Nc1ccc2c(c1)C(=O)N([C@H](C)CO)C[C@H](C)[C@H](CN(C)S(=O)(=O)c1c(C)noc1C)OCCCC[C@H](C)O2	.	-9	.	.	.
C/C=C/c1cnc2c(c1)C(=O)N([C@H](C)CO)C[C@@H](C)[C@H](CN(C)C(=O)NC1CCCCC1)O2	.	-3	.	.	.
Oc1ccccc1C(Nc1nccs1)c1ccc2cccnc2c1O (stereo not drawn)	-5	61*	0	-6	12µM*
COc1ccc(CN2C[C@@H](C)[C@H](OC)CN(C)C(=O)c3cc(NC(=O)C4CC4)ccc3OC[C@H]2C)cc1	.	-2	.	.	.
CCCC(=O)NC(c1ccco1)c1cc([N+](=O)[O-])c2cccnc2c1O (stereo not drawn)	-2	59*	0	4	30µM*
CN(C)CCNC(=O)c1cc(-c2ccccc2)on1	.	.	.	.	-1%[38 µM]
COc1cc(/C=N/NC(=O)c2cncc(Br)c2)cc([N+](=O)[O-])c1O	-9	58*	0	-17	36µM*
Cc1oc2cc3oc(=O)c(CC(=O)O)c(C)c3cc2c1-c1ccccc1	-8	-2	-4	-22	.
C[C@H]1CN([C@@H](C)CO)C(=O)Cc2cc(NC(=O)Cc3ccccc3)ccc2O[C@@H]1CN(C)CC1CC1	.	1	.	.	.
O=C(N[C@@H]1CC[C@@H](CCn2cc(-c3ccccn3)nn2)O[C@@H]1CO)c1ccncc1	.	77*	.	.	38µM*
CC(C)CN=CC1=C(O)c2ccccc2C1=O	.	0	-1	-22	.
CN1CCN(c2nc(-c3ccccn3)nnc2-c2ccccc2)CC1	.	.	.	.	0.55µM*
CCOc1ccccc1C=NNC(=O)C(=O)NN=Cc1ccccc1OCC	-4	3	0	-6	.
CNC(=S)N/N=C/c1c(Cl)cccc1Cl	2	2	-2	-7	.
CCOc1ccc(Nc2nc(N)nc(CN(C)C3CCCCC3)n2)cc1	.	63*	-1	-5	-10%
CCc1c(C)nc(Nc2nc(C)c3ccc(OC)cc3n2)[nH]c1=O	9	51*	-7	-9	-37%
C[C@H]1CN([C@@H](C)CO)C(=O)c2cc(C#CC3CC3)cnc2O[C@H]1CN(C)C(=O)CC1CC1	.	26	.	.	.
SMILES	CAL PDZ FP-1	ARNT TACC3 PPI	CAL PDZ FP-2	CaV13 FRET inh	AlphaScreen ctr
O=c1cc(CSc2ccc(Cl)cc2)nc(-c2ccccn2)[nH]1	-5	61*	0	-4	53µM*
C[C@H](CO)N1C[C@H](C)[C@H](CN(C)Cc2cccc(F)c2)Oc2ncc(C#C[C@@H](C)O)cc2C1=O	.	-2	.	.	.
CO[C@H]1CN(C)C(=O)c2ccc(NC(=O)C3CCCC3)cc2OC[C@@H](C)N(C(C)=O)C[C@@H]1C	.	-4	.	.	.
CC(=O)N(C)C1=C(O)c2ccccc2C(=O)C1=O	-1	11*	-1	-5	5%
Cc1nc2ccccc2c(=O)n1/N=C/c1ccc(O)c(O)c1O	-3	52*	0	-3	-12%
COc1ccc(S(=O)(=O)Nc2ccc3c(c2)C(=O)N([C@@H](C)CO)C[C@H](C)[C@H](CN(C)C)O3)cc1	.	-4	.	.	.
Cc1ccccc1C(=O)Nc1nnc(-c2ccc(F)cc2)o1	.	12	0	-7	.
C[C@H]1CCCCO[C@@H](CN(C)C(=O)Cc2ccccc2)[C@@H](C)CN([C@@H](C)CO)C(=O)c2cc(NS(=O)(=O)c3cccs3)ccc2O1	.	-14	.	.	.
Cc1ccc(/C=N/Nc2cn[nH]c(=O)n2)o1	4	57*	-1	3	-11%
CC(C)NC(=O)Nc1ccc2c(c1)C(=O)N([C@H](C)CO)C[C@H](C)[C@H](CN(C)CC1CCCCC1)OCCCC[C@H](C)O2	.	6	.	.	.
CC1CCCCN1C(=O)COC(=O)c1ccc(N2CCCC2=O)cc1 (stereo not drawn)	.	-4	1	-5	.
C[C@H](CO)N1C[C@H](C)[C@@H](CN(C)Cc2ccc(C(=O)O)cc2)Oc2c(NC(=O)c3cnccn3)cccc2C1=O	.	-2	.	.	.
C[C@H](CO)N1C[C@H](C)[C@H](CN(C)C(=O)C2CC2)Oc2ncc(-c3ccc(C(=O)N(C)C)cc3)cc2C1=O	.	-8	.	.	.
COc1cc(C2Nc3ccccc3C(=O)N2NS(C)(=O)=O)c([N+](=O)[O-])cc1OC (stereo not drawn)	-6	+	.	-2	-11%
O=C(C(=O)N1CCCc2ccccc21)c1cn(CC(=O)N2CCOCC2)c2ccccc12	5	-2	0	6	.
COCCNC(=O)C[C@H]1CC[C@H]2[C@@H](COC[C@H](O)CN2S(=O)(=O)c2ccccc2C)O1	.	-2	.	.	.
N#CCC(=O)N/N=C\c1ccccc1OC/C=C/c1ccccc1	-2	64*	-2	.	55µM*
C[C@@H]1CN([C@H](C)CO)C(=O)c2cccc(NC(=O)c3ccncc3)c2O[C@H]1CN(C)Cc1ccc(C(F)(F)F)cc1	.	1	.	.	.
COCC(=O)N(C)C[C@@H]1Oc2cc(C#CCC3CCCC3)ccc2S(=O)(=O)N([C@@H](C)CO)C[C@H]1C	.	-29	.	.	.
Cc1ccc(S(=O)(=O)CCc2nnc(NC(=O)c3ccccn3)s2)cc1	-2	73*	1	.	34µM*
CCCN(C)C[C@@H]1OCCCC[C@H](C)Oc2ccc(NC(=O)Nc3ccc(F)cc3)cc2C(=O)N([C@H](C)CO)C[C@@H]1C	.	-3	.	.	.
COCCn1c(C)cc(C(=O)COC(=O)c2ccc([N+](=O)[O-])o2)c1C	.	52*	1	-5	-16%
